Assays:
Mus musculus [1] = test: Neurotoxicity in C57Bl/6j mouse assessed as inability to maintain equilibrium on rotarod up to 1000 mg/kg, po determined 1 to 3 hrs postdose by rotarod test; assay type: toxicity, organism-based; parameters: dose 1000 mg/kg, route oral; settings: in vivo
Procedure, shortened: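 Male C57Bl/6j mice were acclimated to the rotarod at 4 rpm, then given two training sessions on an accelerating rod (4-40 rpm over 300 s). Only mice with latencies >60 s were kept. After oral dosing, latency to fall from the accelerating rod was recorded at 1, 2 and 3 h.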

Cytochrome P450 3A4 = Cytochrome P450 3A4 (Homo sapiens, UniProt P08684); test: Inhibition of human CYP3A4 at >100 uM; assay type: ADME
Cytochrome P450 3A4, sequence (P08684 whole entry): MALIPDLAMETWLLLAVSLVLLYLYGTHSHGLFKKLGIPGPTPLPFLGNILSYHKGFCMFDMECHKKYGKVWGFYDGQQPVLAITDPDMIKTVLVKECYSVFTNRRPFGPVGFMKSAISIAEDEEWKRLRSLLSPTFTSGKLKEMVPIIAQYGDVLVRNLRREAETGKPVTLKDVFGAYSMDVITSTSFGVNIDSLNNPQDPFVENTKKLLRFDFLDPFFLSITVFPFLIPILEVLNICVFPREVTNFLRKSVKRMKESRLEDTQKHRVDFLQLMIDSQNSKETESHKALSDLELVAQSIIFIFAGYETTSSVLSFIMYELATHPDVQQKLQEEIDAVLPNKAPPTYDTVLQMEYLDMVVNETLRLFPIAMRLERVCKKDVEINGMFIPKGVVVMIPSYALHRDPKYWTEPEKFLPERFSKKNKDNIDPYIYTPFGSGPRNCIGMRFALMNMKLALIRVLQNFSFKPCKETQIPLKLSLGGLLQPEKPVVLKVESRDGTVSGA

Cytochrome P450 2C19 = Cytochrome P450 2C19 (Homo sapiens, UniProt P33261); test: Inhibition of human CYP2C19 at >38 uM; assay type: ADME
Cytochrome P450 2C19, sequence (P33261 whole entry): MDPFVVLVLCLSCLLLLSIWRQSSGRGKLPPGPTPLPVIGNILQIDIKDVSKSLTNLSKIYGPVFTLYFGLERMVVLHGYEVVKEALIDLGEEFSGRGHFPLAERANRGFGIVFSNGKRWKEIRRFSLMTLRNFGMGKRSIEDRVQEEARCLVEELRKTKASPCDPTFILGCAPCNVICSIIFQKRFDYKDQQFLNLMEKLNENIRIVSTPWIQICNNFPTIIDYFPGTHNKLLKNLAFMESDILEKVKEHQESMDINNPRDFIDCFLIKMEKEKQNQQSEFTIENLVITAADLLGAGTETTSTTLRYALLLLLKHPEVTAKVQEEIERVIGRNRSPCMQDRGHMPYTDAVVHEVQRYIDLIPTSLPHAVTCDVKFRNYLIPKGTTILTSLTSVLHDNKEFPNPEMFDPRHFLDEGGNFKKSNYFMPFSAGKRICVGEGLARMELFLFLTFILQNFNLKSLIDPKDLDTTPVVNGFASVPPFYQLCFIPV

Mus musculus [2] = test: Antinociceptive activity against formalin-induced pain in mouse assessed as attenuation of nocifensive phase 2 behaviors during phase 2 (25 to 45 mins post formalin injection) administered via oral gavage 30 mins before to formalin challenge; assay type: functional
Procedure, shortened: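 Mice were given compound by oral gavage in PEG/Tween 80/PVP + CMC vehicle 30 min before 20 μL of 5% formalin was injected into the left hind paw. Paw flinching, licking and biting were timed in 5 min bins by a single observer. Read-out was time in nociceptive behaviour at 25-45 min. Mean ± SE, n = 5-6, one-way ANOVA with post hoc tests.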

Brain = test: Drug uptake in rat brain by microdialysis relative to compound plasma level; assay type: ADME, tissue-based; settings: in vivo
Homo sapiens [3] = species on record: Homo sapiens; test: Ratio of IC50 for human eNOS to EC50 for human iNOS
Homo sapiens [4] = species on record: Homo sapiens; test: Ratio of IC50 for human nNOS to EC50 for human iNOS
[5] = molecular target: T1, Nitric oxide synthase 3 (Homo sapiens) (UniProt P29474); test: Inhibition of human eNOS expressed in HEK293 cells assessed as inhibition A23187 induced nitric oxide production at 100 uM incubated for 24 hrs measured after 18 hrs of […] challenge using 2,3-diaminonaphthalene by fluorescence assay; assay type: cell-based
T1 sequence (whole entry): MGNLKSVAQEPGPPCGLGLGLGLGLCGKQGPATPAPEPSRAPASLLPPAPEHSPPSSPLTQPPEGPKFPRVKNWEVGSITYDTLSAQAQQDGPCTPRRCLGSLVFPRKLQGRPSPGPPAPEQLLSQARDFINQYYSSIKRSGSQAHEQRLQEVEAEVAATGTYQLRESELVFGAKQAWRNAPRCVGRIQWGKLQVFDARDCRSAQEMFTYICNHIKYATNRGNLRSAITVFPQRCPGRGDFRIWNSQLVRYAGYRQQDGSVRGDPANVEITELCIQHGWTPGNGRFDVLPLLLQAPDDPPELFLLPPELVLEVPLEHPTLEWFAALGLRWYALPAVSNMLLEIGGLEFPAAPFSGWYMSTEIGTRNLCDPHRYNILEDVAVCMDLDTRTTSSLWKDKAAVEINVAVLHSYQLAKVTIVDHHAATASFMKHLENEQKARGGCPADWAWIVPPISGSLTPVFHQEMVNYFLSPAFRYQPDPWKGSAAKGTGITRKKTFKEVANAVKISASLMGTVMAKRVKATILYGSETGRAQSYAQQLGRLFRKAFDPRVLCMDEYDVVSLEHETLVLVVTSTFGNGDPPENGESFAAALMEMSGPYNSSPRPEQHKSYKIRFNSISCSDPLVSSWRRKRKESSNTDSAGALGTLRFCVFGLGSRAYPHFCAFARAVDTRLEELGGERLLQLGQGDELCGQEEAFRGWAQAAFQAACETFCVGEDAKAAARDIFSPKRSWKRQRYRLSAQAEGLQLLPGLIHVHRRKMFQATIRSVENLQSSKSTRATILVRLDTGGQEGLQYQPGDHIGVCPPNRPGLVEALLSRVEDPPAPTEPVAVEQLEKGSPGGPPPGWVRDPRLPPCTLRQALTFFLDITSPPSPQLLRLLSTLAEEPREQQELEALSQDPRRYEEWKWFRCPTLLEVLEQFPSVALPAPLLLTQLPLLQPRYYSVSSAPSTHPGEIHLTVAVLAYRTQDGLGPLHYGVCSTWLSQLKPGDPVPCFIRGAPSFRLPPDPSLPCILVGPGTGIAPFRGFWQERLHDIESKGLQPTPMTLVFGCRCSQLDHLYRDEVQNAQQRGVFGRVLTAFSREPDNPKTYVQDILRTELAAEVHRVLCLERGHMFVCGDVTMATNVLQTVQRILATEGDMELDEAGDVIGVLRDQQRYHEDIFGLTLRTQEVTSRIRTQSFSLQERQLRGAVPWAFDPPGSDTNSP

Mus musculus [6] = test: Inhibition of LPS-induced iNOS activation in BALB/c mouse assessed as plasma nitrate levels at 30 mg/kg administered via oral gavage before LPS challenge measured after 6 to 8 hrs using 2,3-diaminonaphthalene by fluorescence assay relative to control; assay type: functional
Procedure, shortened: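 Male BALB/c mice dosed by oral gavage (90% PEG/5% Tween 80/5% PVP + 0.5% w/v CMC) immediately before LPS (10 mg/kg ip in 0.9% NaCl). Mice killed at 6 h. EDTA plasma analysed for nitrate and drug levels; nitrite measured by DAN fluorescence.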

SMILES | Activity (Mus musculus [1]) | inhibition (INH) (Cytochrome P450 3A4) [%] | inhibition (INH) (Cytochrome P450 2C19) [%] | ED50 (Mus musculus [2]) [mg/kg] | Drug uptake (Brain) [%] | Ratio EC50 (Homo sapiens [3]) | Ratio EC50 (Homo sapiens [4]) | inhibition [5] [%] | inhibition in vivo at 30 mg/kg (Mus musculus [6]) [%]
O=c1cc(Cn2c(C3CCC3)nc3nccnc32)c2ccc(F)c(F)c2[nH]1 | Non-toxic | < 50 | < 50 | 13 | 2 | – | – | – | –
CC(C)Cc1nc2ccccc2n1Cc1cc(=O)[nH]c2c(F)c(F)ccc12 | – | – | – | – | – | > 263 | 1.8 | < 50 | 85

— ChEMBL document CHEMBL1800057, “Discovery of dual inducible/neuronal nitric oxide synthase (iNOS/nNOS) inhibitor development candidate 4-((2-cyclobutyl-1H-imidazo[4,5-b]pyrazin-1-yl)methyl)-7,8-difluoroquinolin-2(1H)-one (KD7332) part 2: identification of a novel, potent, and selective series of benzimidazole-quinolinone …” (J Med Chem, 2010)
